“Also recorded” adds a separate entry of the source.
What was measured:
[1] = test system: TNFα-stimulated IL-6 production in 4T1 cells; experiment: IL-6 ELISA of TNFα-stimulated 4T1 cells; type: cell-based, murine; settings: 0.25 to 1.0 µM, TNFα 10 ng/ml, 24 h
[2] = PND-1186 levels in tumor samples by HPLC and mass spectroscopy; type: in vivo, Balb/c mice; settings: for maximal PND-1186 in tumors / time to maximal PND-1186 in tumors: subcutaneous 4T1 tumors
pY118 paxillin = experiment: Immunoblotting of pY118 paxillin in orthotopic 4T1 tumors; type: in vivo, Balb/c mice; settings: 0.5 mg/ml ad libitum
Water solubility = type: physicochemical
[3] = biological target: FAK Tyr-397 phosphorylation (pY397 FAK) (Mus musculus, UniProt P34152); experiment: Immunoblotting of tumor FAK Tyr-397 phosphorylation in 4T1 tumors; type: in vivo, Balb/c mice
Pharmacokinetic = type: in vivo, Balb/c mice; settings: plasma; for Cmax: mice
[4] = test system: carcinoma cells in three-dimensional culture; settings: 0.1 µM; cited from earlier work
[5] = Body weight and toxicity in mouse studies; type: in vivo
[6] = test system: adherent cell proliferation; settings: 1.0 µM; cited from earlier work
[7] = test system: p130Cas Tyr-410 phosphorylation (pY410Cas); experiment: Immunoblotting of tumor p130Cas Tyr-410 phosphorylation in 4T1 tumors; type: in vivo, Balb/c mice
[8] = test system: MDA-MB-231 cells in lungs; experiment: Experimental metastasis assay; type: in vivo, nude mice; settings: 150 mg/kg p.o. pre-administered, 1 and 6 h after cell injection
4T1 lung metastases = experiment: Spontaneous 4T1 breast to lung metastasis; type: in vivo, Balb/c mice; settings: 150 mg/kg p.o. b.i.d. for 15 days
[9] = test system: suspended MDA-MB-231 cells; experiment: Apoptosis assay; type: cell-based, human; settings: concentrations up to 10 µM, within 6 h
Procedure, shortened: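 Suspended MDA-MB-231 cells exposed to test compound or DMSO for 1 h or 6 h, then stained with FITC-annexin V for 30 min and analysed by flow cytometry within 1 h. Quadrant gates were set from autofluorescence (negative) and staurosporine 1 µM (positive) controls. Apoptosis is the percent of annexin V-positive cells.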

[10] = biological target: FAK pY397 phosphorylation (Homo sapiens, UniProt Q05397); experiment: Immunoblotting of FAK pY397 in MDA-MB-231 tumors; type: in vivo; settings: 0.5 mg/ml ad libitum
Procedure, shortened: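 From day 12 (palpable tumors), mice drank 5% sucrose or 0.5 mg/ml compound in 5% sucrose ad libitum. Tumor growth was followed to Day 70; final tumors were weighed and lysed for immunoblot of the FAK pY397 to total FAK ratio (n=11 control, 13 treated).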

[11] = test system: 4T1 orthotopic breast carcinoma tumors; experiment: Orthotopic 4T1 breast carcinoma tumor growth; type: in vivo, Balb/c mice
[12] = test system: 4T1 tumor blood vessels (CD31); experiment: Anti-CD31 staining of 4T1 orthotopic tumors; type: in vivo, Balb/c mice; settings: 150 mg/kg p.o. b.i.d.
[13] = test system: tumor-associated splenomegaly; experiment: Spleen weight in 4T1 tumor-bearing mice; type: in vivo, Balb/c mice
cell motility = settings: 0.1 to 1.0 µM; cited from earlier work
[14] = test system: MDA-MB-231 orthotopic tumors; experiment: Orthotopic MDA-MB-231 tumor growth; type: in vivo, SCID mice; settings: 0.5 mg/ml ad libitum, Day 27 (15 days of administration)
Src activity = settings: adherent or suspended 4T1 cells; cited from earlier work
[15] = test system: subcutaneous human tumor xenografts; settings: oral administration; lung, prostate, pancreatic, glioma, colon, breast; cited from earlier work
[16] = test system: lung carcinoma xenografts; settings: cited from earlier work
glioma tumor = settings: mice; cited from earlier work
prostate carcinoma cells = settings: in vitro; cited from earlier work
[17] = 0.5 mg/ml ad libitum, orthotopic 4T1 tumors

Chain of FAK Tyr-397 phosphorylation (pY397 FAK) (P34152 whole entry): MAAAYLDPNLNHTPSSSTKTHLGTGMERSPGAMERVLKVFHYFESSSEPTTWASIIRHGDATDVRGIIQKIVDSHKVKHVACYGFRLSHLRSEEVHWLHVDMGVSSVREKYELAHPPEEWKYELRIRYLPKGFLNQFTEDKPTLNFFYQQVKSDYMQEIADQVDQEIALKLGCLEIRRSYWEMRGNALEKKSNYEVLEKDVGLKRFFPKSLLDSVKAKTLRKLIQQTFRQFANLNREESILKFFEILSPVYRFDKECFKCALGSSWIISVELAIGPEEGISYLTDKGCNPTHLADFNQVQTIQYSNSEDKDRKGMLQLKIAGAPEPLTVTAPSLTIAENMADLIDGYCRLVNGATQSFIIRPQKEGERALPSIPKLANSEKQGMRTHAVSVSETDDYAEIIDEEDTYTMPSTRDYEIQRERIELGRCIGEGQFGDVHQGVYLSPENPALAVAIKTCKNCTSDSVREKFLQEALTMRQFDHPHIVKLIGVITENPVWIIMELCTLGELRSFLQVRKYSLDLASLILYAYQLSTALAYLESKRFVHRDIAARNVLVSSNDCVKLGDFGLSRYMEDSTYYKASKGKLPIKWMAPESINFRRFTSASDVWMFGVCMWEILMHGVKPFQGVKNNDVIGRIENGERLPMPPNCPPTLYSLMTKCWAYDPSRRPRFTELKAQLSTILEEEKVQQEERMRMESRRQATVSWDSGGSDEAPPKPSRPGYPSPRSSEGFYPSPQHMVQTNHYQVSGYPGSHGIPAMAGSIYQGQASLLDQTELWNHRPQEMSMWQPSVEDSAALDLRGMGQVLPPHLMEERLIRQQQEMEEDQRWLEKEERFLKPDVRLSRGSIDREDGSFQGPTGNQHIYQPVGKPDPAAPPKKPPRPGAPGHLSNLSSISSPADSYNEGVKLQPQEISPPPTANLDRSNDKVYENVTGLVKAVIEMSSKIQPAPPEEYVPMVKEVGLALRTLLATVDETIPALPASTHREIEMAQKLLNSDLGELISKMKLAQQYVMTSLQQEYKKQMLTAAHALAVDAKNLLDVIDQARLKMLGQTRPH
Chain of FAK pY397 phosphorylation (Q05397 whole entry): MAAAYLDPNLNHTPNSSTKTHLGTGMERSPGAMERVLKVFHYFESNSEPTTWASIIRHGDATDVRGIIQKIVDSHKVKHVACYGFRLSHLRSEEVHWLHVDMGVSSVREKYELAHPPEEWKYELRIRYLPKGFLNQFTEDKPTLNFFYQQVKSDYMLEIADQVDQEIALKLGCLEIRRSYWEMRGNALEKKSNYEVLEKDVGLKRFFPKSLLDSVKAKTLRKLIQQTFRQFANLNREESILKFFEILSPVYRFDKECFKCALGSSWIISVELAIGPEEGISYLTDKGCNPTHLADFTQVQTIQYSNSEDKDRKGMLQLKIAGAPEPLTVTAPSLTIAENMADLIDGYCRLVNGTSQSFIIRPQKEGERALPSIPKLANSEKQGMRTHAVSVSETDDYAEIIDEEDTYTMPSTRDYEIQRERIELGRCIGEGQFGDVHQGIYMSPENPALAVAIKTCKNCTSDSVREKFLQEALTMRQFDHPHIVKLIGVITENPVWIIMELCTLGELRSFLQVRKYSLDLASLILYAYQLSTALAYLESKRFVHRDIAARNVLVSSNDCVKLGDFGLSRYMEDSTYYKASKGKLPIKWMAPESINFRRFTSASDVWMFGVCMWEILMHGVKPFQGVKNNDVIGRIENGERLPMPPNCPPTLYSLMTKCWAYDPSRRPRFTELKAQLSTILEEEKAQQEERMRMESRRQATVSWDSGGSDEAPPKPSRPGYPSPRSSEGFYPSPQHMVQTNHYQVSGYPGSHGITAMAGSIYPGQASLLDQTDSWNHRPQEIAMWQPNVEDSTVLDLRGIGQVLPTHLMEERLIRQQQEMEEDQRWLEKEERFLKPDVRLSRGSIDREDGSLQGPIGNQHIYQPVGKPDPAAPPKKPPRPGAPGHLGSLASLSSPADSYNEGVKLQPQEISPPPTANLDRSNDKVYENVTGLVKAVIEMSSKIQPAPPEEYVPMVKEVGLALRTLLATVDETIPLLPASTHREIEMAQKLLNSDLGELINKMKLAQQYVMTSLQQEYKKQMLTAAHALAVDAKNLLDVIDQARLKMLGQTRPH

## CNC(=O)c1ccccc1Nc1cc(Nc2ccc(N3CCOCC3)cc2OC)ncc1C(F)(F)F [PND-1186]
[1]
  IL-6 release: inhibited IL-6 release in a dose-dependent manner
[2]; 30 mg/kg single i.p.
  maximal PND-1186 in tumors: 0.75 µg/g
  time to maximal PND-1186 in tumors: ≤ 1 h
[2]; 100 mg/kg single i.p.
  maximal PND-1186 in tumors: 16.1 µg/g
  time to maximal PND-1186 in tumors: ≤ 1 h
[2]; Balb/c, mouse, tumor, oral, 0.5 mg/ml
  concentration at 7 days: 522 ng/g
pY118 paxillin
  pY118 paxillin phosphorylation in tumors: inhibited
Water solubility
  solubility: > 20 mg/mL
[3]; [17]
  FAK pY397 phosphorylation in primary 4T1 tumors: sufficient to inhibit
[3]; 30 mg/kg single i.p., subcutaneous 4T1 tumors, 12 h
  tumor FAK pY397 phosphorylation at 12 h: not significantly inhibited
Pharmacokinetic; 30 mg/kg i.p.
  Cmax: 34.8 µM
Pharmacokinetic; Balb/c, mouse, ip, 30 mg/kg
  bioavailability: 31.1%
Pharmacokinetic; Balb/c, mouse, ip, 100 mg/kg
  bioavailability: 42.2%
Pharmacokinetic; Balb/c, mouse, ip, 100 mg/kg, CMAX, 100 mg/kg i.p.
  Cmax: 117 µM
Pharmacokinetic; Balb/c, mouse, oral, 0.5 mg/ml
  concentration at 7 days: 1.2 µM
Pharmacokinetic; Balb/c, mouse, po, 150 mg/kg
  bioavailability: 14.8%
[4]
  carcinoma cell apoptosis under three-dimensional culture conditions: selectively promotes carcinoma cell apoptosis
[5]; 0.5 mg/ml ad libitum administration
  toxicity or weight loss: no signs of toxicity or weight loss; also recorded: without toxicity or weight loss
[5]; 150 mg/kg p.o. b.i.d., 4T1 tumor-bearing Balb/c mice
  effect on total body weight: without affects on total body weight
[6]
  adherent cell proliferation: limited inhibitory effects on adherent cell proliferation
[7]; [17]
  p130Cas pY410 phosphorylation in primary 4T1 tumors: sufficient to inhibit
[7]; 100 mg/kg single i.p., subcutaneous 4T1 tumors, by 3 h
  p130Cas Tyr-410 phosphorylation (pY410Cas) in tumors: significantly reduced
[8]
  accumulation of tumor cells in the lungs: significantly inhibited the accumulation of tumor cells in the lungs
4T1 lung metastases
  mice with high lung metastatic burden: no mice with a high metastatic burden
[9]
  MDA-MB-231 apoptosis by annexin V binding: did not promote MDA-MB-231 apoptosis
[10]
  FAK pY397 phosphorylation in MDA-MB-231 tumors: significantly reduce
[11]; 0.5 mg/ml ad libitum, Day 13
  tumor size by caliper measurements versus control: tumor size was significantly different
[11]; 150 mg/kg p.o. b.i.d., 16 days
  reduction of final tumor volume compared to vehicle control: 3 fold
[11]; 150 mg/kg p.o. b.i.d., Day 7
  tumor volume compared to vehicle control: significantly reduced tumor volume
[12]
  vascular differences by anti-CD31 staining: no major vascular differences
[13]; 0.5 mg/ml ad libitum
  spleen size: of normal size
[13]; 150 mg/kg p.o. b.i.d.
  spleen appearance: healthy and indistinguishable from non-treated, non-tumor bearing mice
  spleen weight, vehicle-treated over PND-1186-treated mice: > 2 fold
Cell motility
  cell motility: prevents cell motility in a dose-dependent fashion
[14]
  tumor size by caliper measurements versus control: control tumors were significantly larger
Src activity
  Src activity: does not inhibit Src activity

## CN(c1ncccc1CNc1nc(Nc2ccc3c(c2)CC(=O)N3)ncc1C(F)(F)F)S(C)(=O)=O [PF-562,271]
[15]
  growth of subcutaneous human tumor xenografts: reduces the growth
[16]
  tumor microvessel density: reduced tumor microvessel density

## CNC(=O)c1ccccc1Nc1nc(Nc2ccc(N3CCOCC3)cc2OC)ncc1Cl [TAE-226]
Glioma tumor
  glioma tumor growth: can prevent glioma tumor growth in mice

## CS(=O)(=O)c1cccc(CNc2nc(Nc3ccc4c(c3)CCC(=O)N4)ncc2C(F)(F)F)c1 [PF-573,228]
Prostate carcinoma cells
  prostate carcinoma cell motility: prevented prostate carcinoma cell motility in vitro
